Measurements published in ChEMBL document CHEMBL1138354, “2-(2'-((dimethylamino)methyl)-4'-(fluoroalkoxy)-phenylthio)benzenamine derivatives as serotonin transporter imaging agents” (J Med Chem, 2007).

Assays:
Nucleic Acid [1] = assay: Ratio of drug level in hypothalamus to cerebellum in rat after 120 mins; assay type: ADME, tissue-based; details: in vivo, 2 h
In short: (§1)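 Rats, 3 per group, given ¹⁸F tracer (10–100 μCi, 0.2 ml sterile water with 1 mg/mL BSA) into the femoral vein under isoflurane. Brain regions, including hypothalamus, striatum and cerebellum, dissected, weighed and counted. % dose/g calculated against a 1% diluted aliquot of the dose. Region/cerebellum ratio is region %dose/g divided by cerebellum %dose/g. SD of the ratio propagated from both means and SDs.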

Lung [2] = assay: Biodistribution in iv dosed rat lungs after 30 mins; assay type: ADME, organism-based; details: in vivo, 0.5 h
In short: (§2)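 [18F]-labeled tracer was given to rats under isoflurane anesthesia: 0.2 ml sterile water with 1 mg/mL BSA and 10–100 μCi, into the femoral vein. Three rats per group. Animals were killed by cervical dislocation under anesthesia at the stated time. Organs were removed, weighed and counted. Uptake was calculated as percent dose against a 1% aliquot of the injected dose counted alongside.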

Brain [3] = assay: Biodistribution in iv dosed rat brain after 30 mins; assay type: ADME, organism-based; details: in vivo, 0.5 h; in short: as §2
Nucleic Acid [4] = assay: Ratio of drug level in hypothalamus to cerebellum in rat after 30 mins; assay type: ADME, tissue-based; details: in vivo, 0.5 h; in short: as §1
Zone of skin [5] = assay: Biodistribution in iv dosed rat skin after 2 mins; assay type: ADME, organism-based; details: in vivo
Zone of skin [6] = assay: Biodistribution in iv dosed rat skin after 30 mins; assay type: ADME, organism-based; details: in vivo, 0.5 h
In short: (§3)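 Rats, 3 per group, under isoflurane. ¹⁸F tracer (10–100 μCi) in 0.2 ml sterile water with 1 mg/mL BSA injected into the femoral vein. Killed by cervical dislocation under anesthesia at the stated time. Organs removed, weighed and counted. % dose/organ calculated against counts of a 1% diluted aliquot of the injected dose.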

Zone of skin [7] = assay: Biodistribution in iv dosed rat skin after 60 mins; assay type: ADME, organism-based; details: in vivo, 1 h
Zone of skin [8] = assay: Biodistribution in iv dosed rat skin after 240 mins; assay type: ADME, organism-based; details: in vivo, 4 h
Blood [9] = assay: Biodistribution in iv dosed rat blood after 2 mins; assay type: ADME, organism-based; details: in vivo; in short: as §2
Blood [10] = assay: Biodistribution in iv dosed rat blood after 120 mins; assay type: ADME, organism-based; details: in vivo, 2 h; in short: as §2
Blood [11] = assay: Biodistribution in iv dosed rat blood after 240 mins; assay type: ADME, organism-based; details: in vivo, 4 h; in short: as §2
Heart [12] = assay: Biodistribution in iv dosed rat heart after 2 mins; assay type: ADME, organism-based; details: in vivo; in short: as §2
Heart [13] = assay: Biodistribution in iv dosed rat heart after 30 mins; assay type: ADME, organism-based; details: in vivo, 0.5 h; in short: as §2
Heart [14] = assay: Biodistribution in iv dosed rat heart after 60 mins; assay type: ADME, organism-based; details: in vivo, 1 h; in short: as §2
Heart [15] = assay: Biodistribution in iv dosed rat heart after 120 mins; assay type: ADME, organism-based; details: in vivo, 2 h; in short: as §2
Heart [16] = assay: Biodistribution in iv dosed rat heart after 240 mins; assay type: ADME, organism-based; details: in vivo, 4 h; in short: as §2
Lung [17] = assay: Biodistribution in iv dosed rat lungs after 2 mins; assay type: ADME, organism-based; details: in vivo; in short: as §2
Lung [18] = assay: Biodistribution in iv dosed rat lungs after 60 mins; assay type: ADME, organism-based; details: in vivo, 1 h; in short: as §2
Liver [19] = assay: Biodistribution in iv dosed rat liver after 2 mins; assay type: ADME, organism-based; details: in vivo; in short: as §2
Liver [20] = assay: Biodistribution in iv dosed rat liver after 120 mins; assay type: ADME, organism-based; details: in vivo, 2 h; in short: as §2
Liver [21] = assay: Biodistribution in iv dosed rat liver after 240 mins; assay type: ADME, organism-based; details: in vivo, 4 h; in short: as §2
Spleen [22] = assay: Biodistribution in iv dosed rat spleen after 2 mins; assay type: ADME, organism-based; details: in vivo
Spleen [23] = assay: Biodistribution in iv dosed rat spleen after 30 mins; assay type: ADME, organism-based; details: in vivo, 0.5 h; in short: as §3
Spleen [24] = assay: Biodistribution in iv dosed rat spleen after 60 mins; assay type: ADME, organism-based; details: in vivo, 1 h
Spleen [25] = assay: Biodistribution in iv dosed rat spleen after 120 mins; assay type: ADME, organism-based; details: in vivo, 2 h; in short: as §3
Spleen [26] = assay: Biodistribution in iv dosed rat spleen after 240 mins; assay type: ADME, organism-based; details: in vivo, 4 h
Kidney [27] = assay: Biodistribution in iv dosed rat kidney after 2 mins; assay type: ADME, organism-based; details: in vivo; in short: as §2
Kidney [28] = assay: Biodistribution in iv dosed rat kidney after 30 mins; assay type: ADME, organism-based; details: in vivo, 0.5 h; in short: as §2
Kidney [29] = assay: Biodistribution in iv dosed rat kidney after 60 mins; assay type: ADME, organism-based; details: in vivo, 1 h; in short: as §2
Kidney [30] = assay: Biodistribution in iv dosed rat kidney after 120 mins; assay type: ADME, organism-based; details: in vivo, 2 h; in short: as §2
Kidney [31] = assay: Biodistribution in iv dosed rat kidney after 240 mins; assay type: ADME, organism-based; details: in vivo, 4 h; in short: as §2
Muscle tissue [32] = assay: Biodistribution in iv dosed rat muscle after 30 mins; assay type: ADME, organism-based; details: in vivo, 0.5 h; in short: as §2
Muscle tissue [33] = assay: Biodistribution in iv dosed rat muscle after 60 mins; assay type: ADME, organism-based; details: in vivo, 1 h; in short: as §2
Muscle tissue [34] = assay: Biodistribution in iv dosed rat muscle after 120 mins; assay type: ADME, organism-based; details: in vivo, 2 h; in short: as §2
Muscle tissue [35] = assay: Biodistribution in iv dosed rat muscle after 240 mins; assay type: ADME, organism-based; details: in vivo, 4 h; in short: as §2
Bone [36] = assay: Biodistribution in iv dosed rat bone after 2 mins; assay type: ADME, organism-based, Bone element; details: in vivo; in short: as §2
Bone [37] = assay: Biodistribution in iv dosed rat bone after 30 mins; assay type: ADME, organism-based, Bone element; details: in vivo, 0.5 h; in short: as §2
Bone [38] = assay: Biodistribution in iv dosed rat bone after 60 mins; assay type: ADME, organism-based, Bone element; details: in vivo, 1 h; in short: as §2
Bone [39] = assay: Biodistribution in iv dosed rat bone after 120 mins; assay type: ADME, organism-based, Bone element; details: in vivo, 2 h; in short: as §2
Bone [40] = assay: Biodistribution in iv dosed rat bone after 240 mins; assay type: ADME, organism-based, Bone element; details: in vivo, 4 h; in short: as §2
Brain [41] = assay: Biodistribution in iv dosed rat brain after 2 mins; assay type: ADME, organism-based; details: in vivo; in short: as §2
Brain [42] = assay: Biodistribution in iv dosed rat brain after 60 mins; assay type: ADME, organism-based; details: in vivo, 1 h; in short: as §2
Brain [43] = assay: Biodistribution in iv dosed rat brain after 240 mins; assay type: ADME, organism-based; details: in vivo, 4 h; in short: as §2
Striatum [44] = assay: Biodistribution in iv dosed rat striatum assessed as radioactivity after 2 mins; assay type: ADME, organism-based; details: in vivo
Striatum [45] = assay: Biodistribution in iv dosed rat striatum assessed as radioactivity after 60 mins; assay type: ADME, organism-based; details: in vivo, 1 h
Striatum [46] = assay: Biodistribution in iv dosed rat striatum assessed as radioactivity after 120 mins; assay type: ADME, organism-based; details: in vivo, 2 h
Striatum [47] = assay: Biodistribution in iv dosed rat striatum assessed as radioactivity after 240 mins; assay type: ADME, organism-based; details: in vivo, 4 h
Nucleic Acid [48] = assay: Ratio of drug level in hypothalamus to cerebellum in rat after 2 mins; assay type: ADME, tissue-based; details: in vivo
Nucleic Acid [49] = assay: Ratio of drug level in hypothalamus to cerebellum in rat assessed as radioactivity after 60 mins; assay type: ADME, tissue-based; details: in vivo, 1 h
Nucleic Acid [50] = assay: Ratio of drug level in hypothalamus to cerebellum in rat assessed as radioactivity after 240 mins; assay type: ADME, tissue-based; details: in vivo, 4 h
Nucleic Acid [51] = assay: Ratio of drug level in hippocampus to cerebellum in rat assessed as radioactivity after 60 mins; assay type: ADME, tissue-based; details: in vivo, 1 h
Nucleic Acid [52] = assay: Ratio of drug level in hippocampus to cerebellum in rat assessed as radioactivity after 120 mins; assay type: ADME, tissue-based; details: in vivo, 2 h
In short: (§4)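 Groups of three normal rats under isoflurane received the [18F] tracer (10–100 μCi in 0.2 ml sterile water containing 1 mg/mL BSA) into the femoral vein. They were killed by cervical dislocation under anesthesia at the stated time. Cortex, striatum, hippocampus, hypothalamus and cerebellum were dissected, weighed and gamma-counted. %dose/g was set against a 100-fold diluted dose aliquot, and each region was divided by cerebellum.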

Nucleic Acid [53] = assay: Ratio of drug level in hippocampus to cerebellum in rat assessed as radioactivity after 240 mins; assay type: ADME, tissue-based; details: in vivo, 4 h
Nucleic Acid [54] = assay: Ratio of drug level in cortex to cerebellum in rat assessed as radioactivity after 2 mins; assay type: ADME, tissue-based; details: in vivo
Nucleic Acid [55] = assay: Ratio of drug level in cortex to cerebellum in rat assessed as radioactivity after 30 mins; assay type: ADME, tissue-based; details: in vivo, 0.5 h; in short: as §4
Nucleic Acid [56] = assay: Ratio of drug level in cortex to cerebellum in rat assessed as radioactivity after 60 mins; assay type: ADME, tissue-based; details: in vivo, 1 h
Nucleic Acid [57] = assay: Ratio of drug level in cortex to cerebellum in rat assessed as radioactivity after 240 mins; assay type: ADME, tissue-based; details: in vivo, 4 h
Nucleic Acid [58] = assay: Ratio of drug level in striatum to cerebellum in rat assessed as radioactivity after 60 mins; assay type: ADME, tissue-based; details: in vivo, 1 h
Nucleic Acid [59] = assay: Ratio of drug level in striatum to cerebellum in rat assessed as radioactivity after 120 mins; assay type: ADME, tissue-based; details: in vivo, 2 h; in short: as §4
Nucleic Acid [60] = assay: Ratio of drug level in striatum to cerebellum in rat assessed as radioactivity after 240 mins; assay type: ADME, tissue-based; details: in vivo, 4 h
Lung [61] = assay: Biodistribution in iv dosed rat lungs after 120 mins; assay type: ADME, organism-based; details: in vivo, 2 h; in short: as §2
Lung [62] = assay: Biodistribution in iv dosed rat lungs after 240 mins; assay type: ADME, organism-based; details: in vivo, 4 h; in short: as §2
[63] = Partition coefficient, log P at pH 7.4; assay type: physicochemical; details: octanol/water

SMILES: CN(C)Cc1cc(OCC[18F])ccc1Sc1ccccc1N
- Ratio (Nucleic Acid [1]): 7.83
- Drug uptake (Lung [2]): 2.25 %ID
- Drug uptake (Brain [3]): 1.85 %ID
- Ratio (Nucleic Acid [4]): 3.79
- Drug uptake (Zone of skin [5]): 8.78 %ID
- Drug uptake (Zone of skin [6]): 8.66 %ID
- Drug uptake (Zone of skin [7]): 8.44 %ID
- Drug uptake (Zone of skin [8]): 3.77 %ID
- Drug uptake (Blood [9]): 11.86 %ID
- Drug uptake (Blood [10]): 4.06 %ID
- Drug uptake (Blood [11]): 1.74 %ID
- Drug uptake (Heart [12]): 0.95 %ID
- Drug uptake (Heart [13]): 0.17 %ID
- Drug uptake (Heart [14]): 0.12 %ID
- Drug uptake (Heart [15]): 0.09 %ID
- Drug uptake (Heart [16]): 0.04 %ID
- Drug uptake (Lung [17]): 13.21 %ID
- Drug uptake (Lung [18]): 1.4 %ID
- Drug uptake (Liver [19]): 9.9 %ID
- Drug uptake (Liver [20]): 7.68 %ID
- Drug uptake (Liver [21]): 2.26 %ID
- Drug uptake (Spleen [22]): 1.22 %ID
- Drug uptake (Spleen [23]): 0.65 %ID
- Drug uptake (Spleen [24]): 0.35 %ID
- Drug uptake (Spleen [25]): 0.26 %ID
- Drug uptake (Spleen [26]): 0.09 %ID
- Drug uptake (Kidney [27]): 7.93 %ID
- Drug uptake (Kidney [28]): 4.56 %ID
- Drug uptake (Kidney [29]): 4.04 %ID
- Drug uptake (Kidney [30]): 2.66 %ID
- Drug uptake (Kidney [31]): 1.94 %ID
- Drug uptake (Muscle tissue [32]): 9.46 %ID
- Drug uptake (Muscle tissue [33]): 8.24 %ID
- Drug uptake (Muscle tissue [34]): 4.24 %ID
- Drug uptake (Muscle tissue [35]): 2.28 %ID
- Drug uptake (Bone [36]): 8.67 %ID
- Drug uptake (Bone [37]): 7.11 %ID
- Drug uptake (Bone [38]): 4.87 %ID
- Drug uptake (Bone [39]): 2.92 %ID
- Drug uptake (Bone [40]): 3.3 %ID
- Drug uptake (Brain [41]): 1.84 %ID
- Drug uptake (Brain [42]): 1.21 %ID
- Drug uptake (Brain [43]): 0.18 %ID
- Drug uptake (Striatum [44]): 1.01 % ID/g
- Drug uptake (Striatum [45]): 0.7 % ID/g
- Drug uptake (Striatum [46]): 0.36 % ID/g
- Drug uptake (Striatum [47]): 0.08 % ID/g
- Ratio (Nucleic Acid [48]): 1.28
- Ratio (Nucleic Acid [49]): 5.52
- Ratio (Nucleic Acid [50]): 6.58
- Ratio (Nucleic Acid [51]): 3.75
- Ratio (Nucleic Acid [52]): 3.71
- Ratio (Nucleic Acid [53]): 2.14
- Ratio (Nucleic Acid [54]): 1.53
- Ratio (Nucleic Acid [55]): 3.26
- Ratio (Nucleic Acid [56]): 4.78
- Ratio (Nucleic Acid [57]): 2.44
- Ratio (Nucleic Acid [58]): 3.87
- Ratio (Nucleic Acid [59]): 3.85
- Ratio (Nucleic Acid [60]): 2.72
- Drug uptake (Lung [61]): 0.53 %ID
- Drug uptake (Lung [62]): 0.33 %ID
- logD [63]: 2.15
